# A selection: hits, their analogues and other compounds. The true share with any hit is near 1.4%.
# A3G deaminase – APOBEC3G DNA deaminase inhibitors, primary screen, biochemical, fluorescence, single-stranded DNA substrate, uHTS; DNA dC->dU-editing enzyme APOBEC-3G (Homo sapiens), Q9HC16; recombinant A3G, ssDNA deamination FAM/TAMRA fluorescence; inhibition, % at 20 µM; 330,000 compounds, 0.28% hits; AID 493012, 2011;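 active = inhibition of at least 40% at 20 µM, with no more than 30% in the related APOBEC3A deaminase screen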;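 also: plate controls were DMSO wells with A3G for no effect and wells lacking A3G enzyme for full effect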
# APJ antagonist – antagonists of human apelin receptor APJ, primary screen, CHO-K1 cells, beta-arrestin complementation, luminescence. P35414. inhibition, % at 20 µM. 330,000 compounds, 0.32% hits. AID 2521, 2010;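 active = inhibition above about 40% at 20 µM, limit read from the data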;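 also: cells challenged with 10 nM apelin-13 agonist together with compound; plate controls were apelin-13 plus DMSO wells for no effect and DMSO wells lacking apelin-13 for full effect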
# CXCR6 inh – CXCR6 receptor inhibitors, primary screen, cell-based, beta-arrestin, luminescence, CHO-K1 PathHunter, 1536-well; inhibition, % at 20 µM; 360,000 compounds, 0.36% hits; in the data active = inhibition above about 34%, passing the limit was not always enough;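 also: antagonist mode with CXCL16 agonist at 10 nM final; 0% = 10 nM CXCL16 with DMSO and 100% = unstimulated wells without agonist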
# CCR6 antagonist – CCR6 receptor antagonists, primary screen, cell-based, CHO-K1, luminescence, beta-arrestin, uHTS | C-C chemokine receptor type 6 (Homo sapiens), P51684 | CHO-K1 CCR6 PathHunter beta-arrestin, CCL20-stimulated | inhibition, % at 20 µM | 340,000 compounds, 0.49% hits | AID 493098, 2011;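 active = compounds whose inhibition of the agonist-driven luminescence signal at 20 µM reaches about 50%, limit read from the data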;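 also: cells stimulated with CCL20 at 14 nM final; plate controls were DMSO with CCL20 for no effect and DMSO without agonist for full effect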
# Target sequence (P51684 whole entry, looked up): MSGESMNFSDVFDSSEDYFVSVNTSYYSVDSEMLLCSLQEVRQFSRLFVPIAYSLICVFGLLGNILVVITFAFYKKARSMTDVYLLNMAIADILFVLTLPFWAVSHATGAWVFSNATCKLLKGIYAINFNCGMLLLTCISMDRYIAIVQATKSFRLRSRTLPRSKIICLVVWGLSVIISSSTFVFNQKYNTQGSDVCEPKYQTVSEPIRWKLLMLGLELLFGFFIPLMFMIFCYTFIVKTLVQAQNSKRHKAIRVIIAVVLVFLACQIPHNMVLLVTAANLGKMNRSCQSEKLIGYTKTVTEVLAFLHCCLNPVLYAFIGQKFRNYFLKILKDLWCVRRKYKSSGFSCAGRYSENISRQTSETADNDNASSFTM
# APJ ag – agonists of human apelin receptor APJ, primary screen, CHO-K1 cells, PathHunter beta-arrestin, luminescence; P35414; 0% DMSO wells, 100% apelin; activation, % at 20 µM; 330,000 compounds, 0.11% hits; AID 2520, 2010;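 active = activation more than six SD over the plate average, tested at 20 µM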;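 also: 0% = DMSO alone and 100% = apelin-13 at 10 nM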
#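 Test system – PathHunter CHO-K1 APJ (AGTRL-1) beta-arrestin reporter cells · Input – 1000 cells/well · Compound – single test compound dose, 20 µM final, 1% DMSO · Times – compound stimulation 90 min at 25 °C, detection 60 min · Technique – beta-gal luminescence · Read-out basis – APJ–arrestin association signal · Control set – negative DMSO alone, positive Apelin-13 at 10 nM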
# APOBEC3A inh – APOBEC3A ssDNA deaminase inhibitors, primary screen, selectivity assay for APOBEC3G inhibitor project, biochemical, FAM/TAMRA oligo cleavage fluorescence | 330,000 compounds, 0.41% hits | recombinant A3A, FAM/TAMRA ssDNA deamination fluorescence | inhibition, % at 20 µM;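 active = at least 40% inhibition at 20 µM here, with at most 30% in a related deaminase screen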;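 also: plate controls were A3A with DMSO for no effect and wells lacking A3A enzyme for full effect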
# APOBEC3A confirm – APOBEC3A deaminase inhibitors, retest, confirmation, selectivity assay for APOBEC3G inhibitor project, biochemical, single concentration, fluorescence readout | 1,400 compounds, 63% hits | inhibition, % at 20 µM | recombinant A3A, ssDNA deaminase UDG fluorescence assay | shares compounds with APOBEC3A inh;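 active = inhibition reaching a set limit, 80% of the first screen's cutoff, at 20 µM in any replicate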;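 also: plate controls were DMSO wells with A3A for no effect and wells lacking A3A enzyme for full effect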
# UDG ctr A3A – E. coli UDG inhibitors, confirmation, counter-screen for APOBEC3A inhibitor project, biochemical, single concentration, fluorescence, FAM/TAMRA oligo; shares compounds with APOBEC3A inh; inhibition, % at 20 µM; 1,000 tested, under 10 active; UDG counterscreen, FAM/TAMRA uracil oligo fluorescence; call rule not given here
# * = called active by the depositor; · = no result given.
SMILES,A3G deaminase,APJ antagonist,CXCR6 inh,CCR6 antagonist,APJ ag,APOBEC3A inh,APOBEC3A confirm,UDG ctr A3A
CSc1nc2ccc(NC(=O)c3ccc(=O)[nH]c3)cc2s1,2.8,12.8,-2.2,2.7,0.8,41.9*,22.8,·
Cc1cccn2c(=O)nc(SCC(=O)NCc3ccc(F)cc3)nc12,-9.6,-6.6,7.2,7.3,-2.1,-0.5,·,·
CCOC(=O)c1sc(N)c(C(=O)OC)c1C,-5.6,0.0,-3.4,-8.4,-2.1,-3.4,·,·
NC(=O)Cn1nc2sc3ccccc3n2c(=O)c1=O,-6.1,10.8,·,·,0.4,-2.1,·,·
Cc1[nH]nc(SCC(=O)NCc2ccc(Cl)cc2)c1[N+](=O)[O-],-0.2,20.4,-3.2,17.9,-2.5,-0.5,·,·
COc1ccc(NC(=O)c2ccc(OCC3CCCO3)cc2)cc1OC (stereo unspecified),16.1,2.3,-3.3,-1.6,-0.1,49.8*,36.1*,0.0
CN1CCN(C(=O)CCn2c(=S)[nH]c3ccccc3c2=O)CC1,·,·,-14.3,·,·,·,·,·
COc1ccc2[nH]c(C)c(CN3CCCCC3)c(=O)c2c1,-0.6,28.1,-10.0,-8.9,-6.9,-1.4,·,·
COc1ccc2c(c1)CCc1sc(NC(=O)c3ccc(C)cc3)nc1-2,4.6,-10.4,-4.9,-18.1,-1.6,50.0*,25.6,·
Cn1c(CCC(=O)Nc2cc(S(C)(=O)=O)ccc2Cl)nc2cc(S(=O)(=O)N3CCOCC3)ccc21,26.1,6.8,-6.3,-0.2,0.5,73.8*,76.2*,2.7
CCN1C(=NCC2CC2)N[C@@H](c2ccccc2)C(C(=O)OC)=C1C,11.8,12.2,4.8,17.2,-4.3,45.6*,79.7*,3.9
CC12CC(O)C3c4ccc(O)cc4CCC3C1CC/C2=N\O (stereo unspecified),-13.0,8.8,-10.2,6.5,-1.9,51.2*,0.6,1.5
CN1/C(=C\C=[N+](C)c2ccccc2)C(C)(C)c2ccccc21,13.0,5.9,-1.9,-10.0,-2.5,56.2*,77.5*,-33.3
CC(C)S(=O)(=O)c1csc(NC(=O)Nc2cc(Cl)ccc2Cl)c1Cl,-5.1,17.1,-13.4,8.0,4.7,-1.9,·,·
CCN(CC)c1ccc2c(C)c(Cl)c(=O)oc2c1,-1.5,-3.4,1.0,-2.9,-1.2,-0.2,·,·
CCN1CCN(c2ccc(S(=O)(=O)N3CCCCC3)cc2NC(=O)COc2ccc(F)cc2Cl)CC1,10.5,-44.2,11.6,6.9,-3.1,55.9*,52.9*,-4.0
CNc1nc2ccccc2n1CC(=O)c1ccccc1,-3.6,-1.6,10.8,14.0,1.1,6.2,·,·
O=C(Nc1ccc(-c2cn3ccsc3n2)cc1)C1CC1,-2.3,8.7,-3.9,-19.1,14.1,77.5*,10.3,-1.1
C[n+]1c(/C=C/c2ccc3c(c2)OCO3)ccc2ccccc21,20.2,1.5,9.0,-2.0,-2.4,86.0*,86.6*,-2.4
